Experimental findings from ChEMBL document CHEMBL4033620, “Design, synthesis and biological evaluation of quinoline derivatives as HDAC class I inhibitors” (Eur J Med Chem, 2017) are described below.

Test [1] has as its system K562. The experiment in a line: Induction of apoptosis in human K562 cells assessed as early apoptotic cells at 2 uM after 24 hrs by Annexin V-FITC/propidium iodide staining-based flow cytometry (reference value: 4.78%). In kind it is functional.
In test [2] the test system is K562. Kind of test: Induction of apoptosis in human K562 cells assessed as late apoptotic cells at 1 uM after 24 hrs by Annexin V-FITC/propidium iodide staining-based flow cytometry (reference value: 2.83%). In kind it is functional.
Test [3] concerns K562. The experiment in a line: Induction of apoptosis in human K562 cells assessed as necrotic cells at 2 uM after 24 hrs by Annexin V-FITC/propidium iodide staining-based flow cytometry (reference value: 0.035%). In kind it is functional.
The subject of test [4] is K562. The experiment in a line: Induction of apoptosis in human K562 cells assessed as late apoptotic cells at 2 uM after 24 hrs by Annexin V-FITC/propidium iodide staining-based flow cytometry (reference value: 2.83%). It counts as functional.
Test [5] deals with PC-3. Kind of test: Antiproliferative activity against human PC3 cells after 48 hrs by MTT assay. In kind it is functional, cell-based. As to conditions: PC-3, 48 h. The method in brief:
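Cells grown in RPMI1640 with 10% FBS at 37°C, 5% CO2. Seeded at 4000–5000 cells/well for 8 h, then exposed to a range of compound concentrations for 48 h. 0.5% MTT solution added for 4 h, formazan dissolved in DMSO, absorbance read at 570 nm. IC50 derived from inhibition ratios, given as mean ± standard deviation of two or three separate determinations.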

Test [6] relates to K562. The experiment in a line: Induction of apoptosis in human K562 cells assessed as necrotic cells at 1 uM after 24 hrs by Annexin V-FITC/propidium iodide staining-based flow cytometry (reference value: 0.035%). It counts as functional.
Test [7] relates to K562. The experiment in a line: Induction of apoptosis in human K562 cells assessed as viable cells at 2 uM after 24 hrs by Annexin V-FITC/propidium iodide staining-based flow cytometry (reference value: 92.4%). In kind it is functional.
Test [8] deals with K562. The experiment in a line: Induction of apoptosis in human K562 cells after 24 hrs by Annexin V-FITC/propidium iodide staining-based flow cytometric method. It counts as functional, cell-based.
Test [9] relates to K562. Kind of test: Induction of apoptosis in human K562 cells assessed as early apoptotic cells at 1 uM after 24 hrs by Annexin V-FITC/propidium iodide staining-based flow cytometry (reference value: 4.78%). It counts as functional.
Test [10] concerns K562. Kind of test: Induction of apoptosis in human K562 cells assessed as viable cells at 1 uM after 24 hrs by Annexin V-FITC/propidium iodide staining-based flow cytometry (reference value: 92.4%). In kind it is functional.

Turning to `O=C(CCCCCCC(=O)Nc1ccccc1)NO` [VORINOSTAT], the Activity amounted to 6.97% in test [1]; 2.99% in test [2]; 0.05% in test [3]; 4.04% in test [4]; 0.06% in test [6]; 88.9% in test [7]. Moreover, the figures for the Activity entry in test [8], in test [9] and in test [10] were “Dose-dependent effect”, 6.1% and 90.8%, respectively. Moreover, it took 13.9 µM to reach half-maximal inhibition in test [5] (IC50).
